TRAIL sens C8: sensitizes caspase-8 expressing cells to TRAIL | inhibition (viability loss, TRAIL sensitization), % at 10 µM | AID 624354 | 360,000 compounds, 1% hits | NB7+C8 cells + TRAIL, ATPlite viability luminescence;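 active = compounds causing at least 50% loss of cell viability in the single-dose screen, relative to plate controls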
HSP90 inh: HSP90 refolding inhibition in rabbit reticulocyte lysate | luciferase refolding luminescence, 3 h | inhibition, % at 5.6 µM | 290,000 compounds, 0.91% hits | AID 1789;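 active = inhibition above the screen-wide mean plus 3 SD, computed separately per campaign, cut at about 16% in these data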;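 also: 0% = DMSO wells and 100% = 60 µM geldanamycin wells; inhibitors lower the luminescence because luciferase stays unfolded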
FLuc stim CS: firefly luciferase counter-screen for stimulation assays; P08659; activation factor at 10 µM; 200,000 tested, under 10 active; ATPlite luciferase biochemical, luminescence, 10 min; 0 = ATP-free wells, 1 = DMSO control;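 active = luciferase activation factor, scaled between plate controls, of at least 2 with compound at 10 µM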
Target sequence (P08659 whole entry, looked up): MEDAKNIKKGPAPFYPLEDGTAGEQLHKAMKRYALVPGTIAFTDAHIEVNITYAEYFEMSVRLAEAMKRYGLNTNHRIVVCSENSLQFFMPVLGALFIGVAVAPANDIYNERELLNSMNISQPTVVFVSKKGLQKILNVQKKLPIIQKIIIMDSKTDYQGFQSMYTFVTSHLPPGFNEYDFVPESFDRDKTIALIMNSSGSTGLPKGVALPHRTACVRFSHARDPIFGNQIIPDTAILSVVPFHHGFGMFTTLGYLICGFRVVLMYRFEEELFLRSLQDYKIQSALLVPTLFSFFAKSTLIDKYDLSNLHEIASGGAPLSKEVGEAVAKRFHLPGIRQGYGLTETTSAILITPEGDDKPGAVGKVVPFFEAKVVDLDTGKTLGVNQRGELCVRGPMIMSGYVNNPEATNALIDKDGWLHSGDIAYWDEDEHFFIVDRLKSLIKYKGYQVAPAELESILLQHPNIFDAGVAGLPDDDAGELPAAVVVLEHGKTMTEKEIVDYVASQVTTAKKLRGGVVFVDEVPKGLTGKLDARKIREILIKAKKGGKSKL
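Assay system: Luciferase/luciferin detection reagent, cell-free biochemical luciferase assay / Also added: ATP substrate / Schedule: 10 min at ambient temperature / Measured by: luminescence measurement of luciferase light output / Benchmarks: low control with PBS replacing ATP, high control enzyme plus ATP without compound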
FLuc inh counter: Photinus pyralis luciferase inhibition counter-screen. ATPLite firefly luciferase biochemical luminescence, 10 min. inhibition, % at 10 µM. 200,000 compounds, 1.5% hits;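 active = inhibition above about 50% when tested at 10 µM, limit read from the data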
PPC-1+TRAIL kill: compounds killing PPC-1 cancer cells with TRAIL present (potentiator screen, no TRAIL-free arm). PPC-1 cells + TRAIL, ATPLite viability luminescence. cell killing (% activity), % at 4 µM or 5 µM. 220,000 compounds, 0.41% hits;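 active = cell killing above 50% in the first pass at 4 µM, then a duplicate retest at 5 µM averaging 50% or more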;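 also: plate controls were cells with TRAIL plus DMSO for no effect and medium-only wells lacking cells for full effect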
HSP90 confirm: confirmation of HSP90 inhibitors | shares compounds with HSP90 inh | rabbit reticulocyte lysate, luciferase refolding luminescence, 3 h | inhibition, % at 5.9 µM | 2,300 compounds, 64% hits | AID 1846; in the data active = inhibition above about 18%;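 also: 0% = vehicle wells and 100% = reference inhibitor wells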
FLuc counter: firefly luciferase inhibition, HSP90 counter-screen | 2,300 compounds, 48% hits | shares compounds with HSP90 inh | AID 1847 | purified native firefly luciferase, luminescence | inhibition, % at 5.9 µM;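 active = inhibition above the mean inhibition of all tested sample wells plus 3 SD, cut at about 10% in these data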;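 also: 0% = DMSO with luciferase and 100% = wells lacking luciferase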
* hit, by the source's call; . = no result shown. Most compounds without a hit are left out; they make up all but 2% or so of the library.

SMILES	TRAIL sens C8	HSP90 inh	FLuc stim CS	FLuc inh counter	PPC-1+TRAIL kill	HSP90 confirm	FLuc counter
COc1ccc(OC)c(NC(=O)CSc2nc(=O)n(Cc3ccccn3)c3c2CCC3)c1	-6	.	.	.	.	.	.
Fc1ccccc1OCCSc1nnnn1-c1ccccc1	-10	25*	0.9	13	25	29*	6
NS(=O)(=O)c1ccc(CCNC(=O)CCCNC(=O)c2ccc(Cl)cc2)cc1	-3	0	.	.	.	.	.
OCCNC(=S)Nc1cc(Cl)cc(Cl)c1	-4	18*	.	.	10	-1	-1
O=C(Nc1nccs1)c1sc2ccccc2c1Cl	74*	23*	0.1	85*	39	50*	45*
CC(=O)OCn1ncc(N2CCOCC2)c(Br)c1=O	9	4	.	.	.	.	.
CCc1nc2ccc(C(=O)Nc3cccc(OCC(=O)N(C)C)c3)cn2c1N(C)C(=O)c1cccc(OC)c1	-13	.	.	.	.	.	.
COc1ccc2oc(C(=O)N3CCc4ccccc43)c(C)c2c1	82*	23*	.	.	.	59*	46*
O=C(Cn1cc(C(F)(F)F)ccc1=O)NC1CCCC1	-4	.	.	.	.	.	.
COc1ccc(C(=O)NCCSc2ccccc2)cc1OC	-6	-4	1	-5	20	.	.
COc1ccc(NC(=O)c2[nH]c(C)c(C(C)=O)c2C)cc1	11	-2	1	4	-7	.	.
CCCCN1C(=O)C(CC(=O)NCCc2ccccn2)CC(C(=O)N2CCCCCC2)=C1C (centres undefined)	-8	.	.	.	.	.	.
O=C(N/N=C/c1cccnc1)NC12CC3CC(CC(C3)C1)C2	-5	32*	.	.	2	6	1
Cc1cc(C(=O)CSc2nncs2)c(C)n1Cc1ccco1	29	22*	0.3	74*	9	55*	41*
O=C(Nc1nc2ccccc2[nH]1)c1cccc(Cl)c1	42	-2	.	.	.	.	.
c1cc2c(cc1Nc1nc(-c3ccc4c(c3)OCO4)cs1)OCCO2	4	37*	0.9	12	-3	23*	-10
CCN(c1ccccc1)c1cc2ccccc2c(=O)[nH]1	2	41*	.	.	.	9	-4
COc1ccc(COc2ncnc3ccc(Br)cc23)cc1F	-17	-1	.	.	.	.	.
N/C(=N\NS(=O)(=O)c1ccccc1)c1ccccn1	10	.	.	.	.	.	.
COc1ccc(-c2cc3c(=O)n(CC(=O)N4CCCCC4)ncn3n2)cc1	16	-6	.	.	.	.	.
COc1ccc(OCC(=O)NC(=O)c2ccccc2OC)c([N+](=O)[O-])c1	9	.	.	.	.	.	.
C#CCOCCOCCOCCNc1nc(N2CCN(C(=O)[C@H](Cc3cc4ccccc4[nH]3)n3cc([C@@H](N)CC(C)C)nn3)CC2)nc(N2CCN(C(=O)[C@H](Cc3cc4ccccc4[nH]3)n3cc([C@@H](N)CC(C)C)nn3)CC2)n1	7	20*	1	4	7	18*	-10
Cn1c(=N)n(CC(=O)c2ccc(Cl)c(Cl)c2)c2ccccc21	66*	41*	.	.	.	47*	50*
CCCCn1nnnc1C(c1cc2ccccc2o1)N1CCOCC1 (centres undefined)	-4	.	.	.	.	.	.
CN1/C(=C/c2cccc[n+]2CCO)Sc2ccccc21	4	-2	.	.	.	.	.
SMILES	TRAIL sens C8	HSP90 inh	FLuc stim CS	FLuc inh counter	PPC-1+TRAIL kill	HSP90 confirm	FLuc counter
COc1ccc(CNC(=O)NC(C)(C)c2cccc(C(C)(C)NC(=O)NCc3ccc(OC)cc3)c2)cc1	-7	4	1	-5	8	.	.
CC1CCN(C(=O)c2cc3c(ccc4ccccc43)o2)CC1	39	25*	.	.	.	49*	34*
O=C(O)c1cc(N/N=C/c2ccc3c(c2)OCCO3)ccc1Cl	-13	39*	0.4	56*	6	87*	82*
CCc1cc(=O)oc2cc(C)cc(OC(C)C(=O)NCc3ccccn3)c12 (centres undefined)	-22	1	.	.	.	.	.
COc1cccc(CCNC(=O)c2cc(COc3c(F)cccc3F)on2)c1	7	-8	.	.	.	.	.
Clc1ccc(-c2cccs2)nn1	1	0	1	-3	-2	.	.
Cc1nc2c(-c3ccc(Cl)cc3)cnn2c(N)c1-c1ccc(F)cc1	33	69*	.	.	.	67*	68*
Cn1cc(Cc2ccc(C(=O)N3CCCCC3)cn2)c2ccccc21	-1	.	.	.	.	.	.
CCn1cnc2cc(NCc3cccs3)ccc21	4	-1	1	3	6	.	.
CCOC(=O)c1ccc(NC(=O)c2nc[nH]c2C(=O)NCCCCNC(=O)c2[nH]cnc2C(=O)Nc2ccc(C(=O)OCC)cc2)cc1	46	.	.	.	.	.	.
COC(c1ccccc1)c1nnc(CCC(=O)N(C)Cc2cccc(-n3cccn3)c2)o1 (centres undefined)	1	3	1	-1	7	.	.
COc1ccc(N=c2oc3ccc(OC)cc3cc2-c2nc3ccccc3[nH]2)cc1	43	1	1	4	26	.	.
CCOc1ccc2nc(COC(=O)c3cccs3)c(C(C)=O)[n+]([O-])c2c1	-16	29*	.	.	-9	-5	-11
CN(C)S(=O)(=O)Oc1ccsc1C(=O)Nc1ccc(Cl)c(Cl)c1	4	20*	1	4	9	6	-2
O=C(CSc1ncccc1C(=O)O)c1ccc2ccccc2c1	10	96*	0.6	35	5	93*	-10
O=C(Nc1cccnc1)c1cc(-c2ccc(Cl)c(Cl)c2)on1	-4	-3	.	.	.	.	.
O=c1[nH]c(SCc2cccc(Cl)c2)nc2ccccc12	1	-4	1	-5	8	.	.
O=C(COc1ccc(Br)cc1Cl)NC(=S)Nc1ccccn1	22	32*	.	.	.	38*	32*
C=CCn1c(NS(=O)(=O)c2ccccc2)c(S(=O)(=O)c2ccc(C)cc2)c2nc3ccccc3nc21	-17	22*	1.1	-9	5	52*	-1
CC(C)(C)c1ccc(OCC(O)CN2CCN(c3ccccn3)CC2)cc1 (centres undefined)	-10	40*	.	.	.	2	-2
O=S(=O)(NC1=NCCCCC1)c1cc(F)ccc1F	-33	.	.	.	.	.	.
Cc1cc(C(=O)Cn2nc(C(=O)O)c3ccccc3c2=O)c(C)n1CC(F)(F)F	-3	26*	0.7	33	-3	45*	-22
CC(=O)NC1C(=O)N=C(SCc2ccccc2)NC1=O (centres undefined)	-11	49*	1.1	-6	14	2	-5
Cc1cc(C)n(-c2ccc(C(=O)N3CCN(S(=O)(=O)c4ccc(Br)cc4Cl)CC3)cc2)n1	6	.	.	.	.	.	.
CC(C)CC(=O)Nc1nc2ccc(S(C)(=O)=O)cc2s1	-2	30*	1	-2	9	-1	-18
COc1ccccc1NC(=O)C(=O)c1cn(CC(=O)N2CCOCC2)c2ccccc12	4	21*	.	.	.	-1	-23

Screens deposited in PubChem BioAssay by several laboratories.
